Data as given in ChEMBL document CHEMBL2203235, “Optimization of a natural product-based class of γ-secretase modulators” (J Med Chem, 2012).

Legend:
Mus musculus [1] = assay: Antialzheimer activity in CD1 mouse assessed as reduction in amyloid beta 38 level at 100 mg/kg, po at 6 hrs relative to vehicle-treated control; assay type: functional; design: scale not given: the % may be the effect or the level left
Outline: (§1)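 CD-1 mice received a single IP or PO dose (n = 12 per group) and were sampled at 6 h. Plasma and brain drug concentrations were measured in μM. Aβ42, Aβ40 and Aβ38 in brain homogenate are expressed as percent lowering versus vehicle. Statistical significance was assessed against vehicle.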

CHO [2] = assay: Modulation of gamma secretase in CHO cells expressing human APP assessed as reduction amyloid beta (1 to 38) level at 2 uM after 6 hrs by LC/MS/MS analysis relative to control; assay type: cell-based; design: scale not given: the % may be the effect or the level left; details: Cricetulus griseus
Outline: (§2)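 Cells were treated at 3 μM or 2 μM. Secreted Aβ peptides (Aβ37, 38, 39, 40, 42) were quantified by immunoprecipitation followed by LC/MS/MS. Changes are expressed relative to vehicle-treated cells.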

Mus musculus [3] = assay: Antialzheimer activity in CD1 mouse assessed as reduction in amyloid beta 40 level at 10 mg/kg, po QD for 5 days at 8 hrs post-last dose relative to vehicle-treated control; design: scale not given: the % may be the effect or the level left
CHO [4] = assay: Modulation of gamma secretase in CHO cells expressing human APP assessed as amyloid beta (1 to 40) level at 2 uM after 6 hrs by LC/MS/MS analysis (reference value: 10.2 ng); assay type: cell-based; details: Cricetulus griseus; outline: as §2
Mus musculus [5] = assay: Antialzheimer activity in CD1 mouse assessed as reduction in amyloid beta 38 level at 10 mg/kg, po QD for 5 days at 8 hrs post-last dose relative to vehicle-treated control; design: scale not given: the % may be the effect or the level left
[6] = Modulation of gamma secretase in CHO-2B7 cells assessed as reduction in amyloid beta 38 level after 5 hrs by MSD ELISA; assay type: cell-based; details: Cricetulus griseus, CHO-2B7, 5 h
[7] = Modulation of gamma secretase in CHO-2B7 cells assessed as reduction in amyloid beta 40 level after 5 hrs by MSD ELISA; assay type: cell-based; details: Cricetulus griseus, CHO-2B7, 5 h
Mus musculus [8] = assay: Antialzheimer activity in CD1 mouse assessed as reduction in amyloid beta 42 level at 10 mg/kg, po QD for 5 days at 8 hrs post-last dose relative to vehicle-treated control; design: scale not given: the % may be the effect or the level left
[9] = Modulation of gamma secretase in CHO-2B7 cells assessed as reduction in amyloid beta 42 level after 5 hrs by MSD ELISA; assay type: cell-based; details: Cricetulus griseus, CHO-2B7, 5 h
Mus musculus [10] = assay: Antialzheimer activity in CD1 mouse assessed as reduction in amyloid beta 42 level at 100 mg/kg, po at 6 hrs relative to vehicle-treated control; assay type: functional; design: scale not given: the % may be the effect or the level left; outline: as §1
CHO [11] = assay: Modulation of gamma secretase in CHO cells expressing human APP assessed as reduction in amyloid beta (1 to 42) level at 2 uM after 6 hrs by LC/MS/MS analysis relative to control; assay type: cell-based; design: scale not given: the % may be the effect or the level left; details: Cricetulus griseus; outline: as §2
SUP-T1 = assay: Inhibition of notch-mediated NICD release in human SUP-T1 cells at 4 uM after 18 hrs by immunoblotting assay; assay type: cell-based
Mus musculus [12] = assay: Antialzheimer activity in CD1 mouse assessed as reduction in amyloid beta 40 level at 30 mg/kg, po at 6 hrs relative to vehicle-treated control; assay type: functional; design: scale not given: the % may be the effect or the level left; outline: as §1
CHO [13] = assay: Modulation of gamma secretase in CHO cells expressing human APP assessed as increase in amyloid beta (1 to 39) level at 2 uM after 6 hrs by LC/MS/MS analysis relative to control; assay type: cell-based; details: Cricetulus griseus; outline: as §2
Mus musculus [14] = assay: Antialzheimer activity in CD1 mouse assessed as reduction in amyloid beta 42 level at 30 mg/kg, po at 6 hrs relative to vehicle-treated control; assay type: functional; design: scale not given: the % may be the effect or the level left; outline: as §1
[15] = Inhibition of gamma secretase in CHO-2B7 cells assessed as reduction in total amyloid beta level after 5 hrs by MSD ELISA; assay type: cell-based; details: Cricetulus griseus, CHO-2B7, 5 h
Mus musculus [16] = assay: Antialzheimer activity in CD1 mouse assessed as reduction in amyloid beta 38 level at 50 mg/kg, po QD for 5 days at 8 hrs post-last dose relative to vehicle-treated control; design: scale not given: the % may be the effect or the level left
Mus musculus [17] = assay: Antialzheimer activity in CD1 mouse assessed as reduction in amyloid beta 40 level at 50 mg/kg, po QD for 5 days at 8 hrs post-last dose relative to vehicle-treated control; design: scale not given: the % may be the effect or the level left
Mus musculus [18] = assay: Antialzheimer activity in CD1 mouse assessed as reduction in amyloid beta 38 level at 30 mg/kg, po at 6 hrs relative to vehicle-treated control; assay type: functional; design: scale not given: the % may be the effect or the level left; outline: as §1
Mus musculus [19] = assay: Antialzheimer activity in CD1 mouse assessed as reduction in amyloid beta 40 level at 100 mg/kg, po at 6 hrs relative to vehicle-treated control; assay type: functional; design: scale not given: the % may be the effect or the level left; outline: as §1
CHO [20] = assay: Modulation of gamma secretase in CHO cells expressing human APP assessed as increase in amyloid beta (1 to 37) level at 2 uM after 6 hrs by LC/MS/MS analysis relative to control; assay type: cell-based; details: Cricetulus griseus; outline: as §2
[21] = Cmax in rat at 10 mg/kg, po; assay type: ADME, organism-based; design: dose 10 mg/kg, route oral; details: in vivo
[22] = Half life in rat at 3 mg/kg, iv; assay type: ADME, organism-based; design: dose 3 mg/kg, route intravenous; details: in vivo
[23] = Ratio of drug uptake in brain to plasma in rat at 10 mg/kg, po at 6 hrs; assay type: ADME, organism-based; design: dose 10 mg/kg, route oral; details: brain and plasma, read-out: BPR
[24] = Oral bioavailability in rat at 10 mg/kg; assay type: ADME, organism-based; details: in vivo
[25] = Volume of distribution in rat at 3 mg/kg, iv; assay type: ADME, organism-based; design: dose 3 mg/kg, route intravenous; details: in vivo
[26] = (§3) Metabolic stability in human liver microsomes assessed as compound remaining at 1 uM at 60 mins by LC/MS/MS analysis in absence of NADPH; assay type: ADME, Microsome; details: liver microsomes, read-out: Stability
Outline: (§4)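 Human liver microsomes were run without NADPH as a qualitative read of susceptibility to enzymatic hydrolysis. The read-out was percent parent remaining at 60 min.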

[27] = Clearance in rat at 3 mg/kg, iv; assay type: ADME, organism-based; design: dose 3 mg/kg, route intravenous; details: in vivo
Liver microsomes [28] = assay: Metabolic stability in human liver microsomes at 1 uM after 60 mins by LC/MS/MS analysis; details: 1 h
[29] = Ratio of drug uptake in brain to plasma in CD1 mouse at 1 mg/kg, iv at 2 hrs; assay type: ADME, organism-based; design: dose 1 mg/kg, route intravenous; details: brain and plasma, read-out: BPR
Outline: (§5)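 Screen of CNS penetration: CD-1 mice were dosed IV and plasma and brain concentrations were measured. Brain-to-plasma ratio was calculated, mostly at 6 h post dose, with one compound sampled at 2 h.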

[30] = Drug uptake in CD1 mouse brain at 1 mg/kg, iv at 2 hrs; assay type: ADME, organism-based; design: dose 1 mg/kg, route intravenous; details: read-out: Drug uptake; outline: as §5
[31] = Plasma concentration in CD1 mouse at 1 mg/kg, iv at 2 hrs; assay type: ADME, organism-based; design: dose 1 mg/kg, route intravenous; outline: as §5
Liver microsomes [32] = assay: as §3; assay type: ADME, Microsome; details: microsomes, 1 h, 1 µM; outline: as §4

`CCO[C@@H]([C@H]1C[C@@H](C)[C@H]2[C@H](O1)[C@H](O)[C@@]1(C)[C@@H]3CC[C@H]4C(C)(C)[C@@H](O[C@H]5CN(C6CN(C)C6)CCO5)CC[C@@]45C[C@@]35CC[C@]21C)C(C)(C)O` gave an Activity (Mus musculus [1]) of 31%, an Activity (CHO [2]) of 33% and an Activity (Mus musculus [3]) of 7%. The Activity (CHO [4]) was 11.4 ng, the Activity (Mus musculus [5]) was 13% and the IC50 [6] was 160 nM. It also gave an IC50 [7] of 2100 nM, an Activity (Mus musculus [8]) of 9% and an IC50 [9] of 100 nM. For the same molecule, the Activity (Mus musculus [10]) was 26%, the Activity (CHO [11]) was 83% and the inhibition (SUP-T1) was 0%. For the same molecule, the Activity (Mus musculus [12]) was 9%, the Activity (CHO [13]) was 530% and the Activity (Mus musculus [14]) was 16%. For the same molecule, the IC50 [15] was 14000 nM, the Activity (Mus musculus [16]) was 38% and the Activity (Mus musculus [17]) was 10%. For the same molecule, the Activity (Mus musculus [18]) was 16%, the Activity (Mus musculus [19]) was 15% and the Activity (CHO [20]) was 380%.

`C[C@@H]1C[C@H]([C@H](O)C(C)(C)O)O[C@H]2[C@H]1[C@@]1(C)CC[C@@]34C[C@@]35CC[C@H](O[C@H]3CN([C@H]6CCNC6=O)CCO3)C(C)(C)[C@@H]5CC[C@H]4[C@]1(C)[C@H]2O` gave a Cmax [21] of 2200 nM, a half-life [22] of 5 h and a Kp at 6 h [23] of 0.09. For the same molecule, the IC50 [9] was no less than 20000 nM, the bioavailability [24] was greater than 100% and the Vd [25] was 3.1 L/kg. The remaining at 1 h, 1 µM [26] was 85% and the clearance [27] was 9.67 mL/min/kg.

For `CC(C)[C@@H](OC(=O)N1CCC1)[C@H]1C[C@@H](C)[C@H]2[C@H](O1)[C@H](O)[C@@]1(C)[C@@H]3CC[C@H]4C(C)(C)[C@@H](O[C@H]5CNCCO5)CC[C@@]45C[C@@]35CC[C@]21C`, the Stability (Liver microsomes [28]) was “Stable”, the IC50 [7] was 7900 nM and the IC50 [9] was 260 nM. For the same molecule, the Kp at 2 h [29] was 0.09, the concentration at 2 h [30] was 30 nM and the concentration at 2 h [31] was 326 nM. The Stability (Liver microsomes [32]) was 123%.
